Bioassay records from PubChem BioAssay.
ANO1 block – inhibitors of mouse TMEM16A calcium-activated chloride channel; Q8BHY3; HEK293 TMEM16A/YFP iodide influx fluorescence, ionomycin; normalized B-score (activity score, 25-100; higher = stronger inhibition) at 10 µM; actives 1.2% (n = 310,000);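 active = ratio plate-corrected score three or more library SD toward inhibition, starting fluorescence score within five deviations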;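 also: score derived from kinetic fluorescence span divided by baseline fluorescence per well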
TMEM16A act – activators or potentiators of mouse TMEM16A chloride channel; actives 0.3% (n = 340,000); B-score at 10 µM; Q8BHY3; HEK293 TMEM16A/YFP-H148Q/I152L, iodide quench fluorescence; active compounds read low; AID 623877;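 active = fluorescence-ratio B-score plate-corrected deviation score at least 3 library SD below zero, with starting fluorescence score within 5 deviations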;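 also: channel opened by trigger with iodide after compound preincubation; score built on the fluorescence ratio of max minus min over baseline; more negative score means more quench and so TMEM16A activation or potentiation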
TAAR1 antagonist – antagonists of human TAAR1; inhibition, % at 3 µM; actives 1.5% (n = 360,000); AID 624466; Q96RJ0; CHO RD-HGA16 TAAR1, Fluo-8 calcium fluorescence, antagonist;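 active = inhibition above a per-plate cutoff, the mean inhibition of test compounds on that plate plus 3 SD, cut at about 49% in these data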
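Test system: hTAAR1-expressing CHO RD-HGA16 cells, Gα16-coupled; Probe or stimulus: EC80 β-phenethylamine stimulus; Compound dosing: single nominal final test compound concentration of 3 µM; Timing: 140 s kinetic read after compound, 140 s after agonist; Signal: Fluo-8 calcium-sensitive fluorescence; Measure: % inhibition of agonist calcium response; Controls: DMSO and EC80 PEA controls.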
TAAR1 agonist – human TAAR1 agonism. Q96RJ0. activation, % at 3 µM. actives 0.99% (n = 360,000). CHO RD-HGA16 TAAR1, Fluo-8 calcium fluorescence; vehicle wells 0%, saturating PEA agonist 100%;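 active = activation above the mean activation of all test compounds in the run plus 3 SD, cut at about 38% in these data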
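Signal – calcium-sensitive Fluo-8 signal, excitation 470-495, emission 515-575 nm · System – RD-HGA16 (CHO) cells co-expressing Gα16 and hTAAR1 · Incubation – 17-24 h seeding, 75 min 37 °C dye, 30 min RT · Compound dosing – 3 µM single concentration · Repeats – no replicates (n 1)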
CRFR2-BP antag – antagonists of CRF-binding protein/CRF-R2 receptor complex. AID 588475. HEK293 CRF-R2/CRF-BP, CRF-induced calcium fluorescence. inhibition, % at 11.8 µM. actives 0.59% (n = 350,000);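 active = inhibition of the ligand-induced calcium signal above about 50% at the single tested concentration, limit read from the data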
CRFBP-R2 agonist – CRF-BP/CRF-R2 complex agonism; HEK293 CRF-R2/CRF-BP, calcium dye fluorescence (FLIPR); percent of saturating CRF peptide response; activation, % at 13.2 µM; actives 0.46% (n = 350,000);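 active = activation of at least 50%, plus an integration ratio under a set limit after plate pattern correction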
TMEM16A reconf – TMEM16A (mouse) chloride channel inhibition, re-confirmation | shares compounds with ANO1 block | actives 39% (n = 2,300) | inhibition, % at 10 µM | HEK293 TMEM16A/YFP-H148Q, iodide quench fluorescence; ionomycin added to raise cell calcium;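 active = mean duplicate percent inhibition, scaled so buffer wells are 0 and the reference blocker 100, over three buffer SD above buffer mean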
HEK293 Ca mobil – alters calcium mobilization in TMEM16A HEK293 cells, counter-screen | actives 2% (n = 2,300) | shares compounds with ANO1 block | calcium response (% of ionomycin), % at 10 µM | TMEM16A/YFP HEK293, Fluo4 calcium mobilization;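 active = duplicate-averaged calcium signal over 20% of the ionomycin maximum, relative to buffer baseline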;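 also: each well's signal is peak minus trough fluorescence divided by its pre-addition baseline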
YFP-HEK293 quench – acts in parental YFP-HEK293 cells lacking TMEM16A, counter-screen. shares compounds with ANO1 block. iodide YFP quench, ionomycin. YFP ratio F(max-min)/F0 at 10 µM. 2,300 tested, under 10 active;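 active = yellow fluorescent protein signal ratio exceeding the buffer control mean by over 5 SD of those controls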;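 also: ratio is mean of duplicate wells from kinetic YFP trace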
ClC-1 inh – blocks the rat ClC-1 voltage-dependent chloride channel | ratio percent, % at 10 µM | CHO ClC-1-YFP, iodide influx fluorescence quench; iodide control reads 0, buffer control 100 | AID 652236 | shares compounds with ANO1 block | 2,300 tested, under 10 active;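 active = duplicate-mean ratio percent above the mean of iodide-only control wells, which defines zero, plus 5 of their SD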;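 also: higher percent means stronger block of ClC-1 iodide influx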
Hits are given with their value; – = inactive; · = not tested or not shown. Shown are actives, neighbours in structure and some others; about 3.9% of the full set was active somewhere.

SMILES	ANO1 block	TMEM16A act	TAAR1 antagonist	TAAR1 agonist	CRFR2-BP antag	CRFBP-R2 agonist	TMEM16A reconf	HEK293 Ca mobil	YFP-HEK293 quench	ClC-1 inh
Cc1ccc(Sc2ncccc2COC(=O)Nc2c(C)cccc2C)cc1	100	–	–	–	–	–	–	–	–	–
Cc1cccc(CNC(=O)c2ccc3nc(Cc4ccccc4F)oc3c2)n1	–	–	–	–	–	–	·	·	·	·
COc1ccc(NC(=O)CN(C)C(=O)c2ccc3[nH]c4c(c3c2)CC(C)CC4)cc1 (stereo not given)	–	–	–	–	–	–	·	·	·	·
CC(=O)NC(c1cccc(F)c1)c1nc(-c2cccc(C(C)C)c2)cs1 (stereo not given)	·	·	–	–	·	·	·	·	·	·
CCOC(=O)CNC(=O)CSc1nc(Cc2cccs2)nc2ccccc12	–	–	–	–	–	–	·	·	·	·
COc1cccc(CN(C)C(=O)COc2ccc(C(=O)c3ccc(Cl)cc3)cc2)c1OC	100	–	–	–	–	–	26%	–	–	–
COc1cc(C(=S)N2CCCCC2)ccc1OCC(=O)Nc1ccc(F)cc1	–	–	–	–	–	–	·	·	·	·
CCCCCCCCNc1ncnc2ccccc12	100	–	·	·	–	–	38%	–	–	–
